High-throughput results deposited in PubChem by several laboratories.
Ecoli WT expand – growth inhibitors of E. coli BW25113 wild type | OD600 absorbance | 98,000 tested, 0.15% active | growth inhibition, % at 100 µM;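 active = growth inhibition above about 50% at one test dose, limit read from the data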;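 also: growth measured after 20 h incubation at 37 °C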
HUVEC inhibit – inhibitors of human endothelial cell proliferation; HUVEC proliferation, CellTiter-Glo luminescence, 72 h; stronger effect = lower value; viability, % at 10 µM (by protocol); 86,000 tested, 1.1% active; AID 648;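 active = viability at or below 30%; inactive = viability above 30%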;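 also: 100% = median luminescence of DMSO-only cell control wells on each plate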
Lung fibro prol – blocks proliferation of human lung fibroblasts; LL 47 human lung fibroblast viability, ATP luminescence; stronger effect = lower value; viability, % at 10 µM; 85,000 tested, 1.1% active; AID 719;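 active = viability at or below 50% in the single dose screen; inactive = viability above 50%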;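 also: compound exposure lasted 72 h before the ATP readout; 100% = median luminescence of untreated cell-only wells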
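Test system: LL 47 human lung fibroblasts; Quantity: 1,150 cells/well; Buffer or medium: IMEM plus 15% FBS; Dosing: tenfold compound dosing solution, DMSO at 0.1%; Timing: overnight cell rest, 72 h compound treatment at 37 °C; Detection: ATP-based CellTiter-Glo luminescent readout; Read-out basis: viability percentage against median untreated-cell control; Controls: cell-only wells, no compound.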
H69AR inhibit – growth inhibitors of human H69AR lung tumor cells; H69AR lung tumor viability, ATP luminescence, 72 h; stronger effect = lower value; viability, % at 10 µM; 85,000 tested, 6% active; AID 598;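 active = viability at or below 40%; inactive = viability above 40%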;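 also: multidrug resistant small cell line overexpressing MRP-1 efflux transporter; 100% = mean luminescence of untreated control wells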
tolC growth inh – E. coli tolC mutant growth inhibition. growth inhibition, % at 10 µM (by protocol). E. coli BW25113 tolC mutant growth, OD615. 65,000 tested, 2.2% active;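 active = growth inhibition at or above a cutoff equal to the mean over every tested compound plus 3 SD, cut at about 60% in these data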;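 also: growth measured after 20 h incubation at 37 °C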
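Test system: E. coli BW25113 ΔtolC::kan bacteria; incubation: 37 °C, 20 h exposure; medium: LB broth supplemented with 50 µg/mL kanamycin; read-out basis: percent growth inhibition; signal: A615 absorbance measurement; compound: 10 µM final, single dose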
Jurkat viability – reduces viability or proliferation of Jurkat cells. Jurkat E6.1 viability, ATP luminescence, 48 h. inhibition, % at 4 µM. 56,000 tested, 1.2% active. AID 463;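 active = inhibition above the mean inhibition of all tested compounds plus 3 SD, cut at about 28% in these data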
Numbers without * were called inactive; . = no result shown. Shown are actives, neighbours in structure and some others; about 6.4% of the full set was active somewhere.

SMILES | Ecoli WT expand | HUVEC inhibit | Lung fibro prol | H69AR inhibit | tolC growth inh | Jurkat viability
O=C(CCn1c(=O)oc2ccccc21)N1CCCCCC1 | 4.0 | 99.1 | 98.4 | 95.3 | -9.0 | -1.6
Cc1ccc(/C=C2/NC(=O)N(Cc3ccccc3)C2=O)s1 | -5.0 | . | . | . | . | .
COc1ccc2c(c1OC)C(=O)OC2Nn1cncn1 (configuration not stated) | 1.0 | 102.3 | 106.6 | 99.8 | -12.3 | -5.4
COC(C)(C)[C@]12CC(O)(c3ccccc3)ON1[C@H]1CCCCC1N2O (some centres not stated) | 7.0 | 86.3 | 94.0 | 84.5 | -26.7 | -1.2
CCCc1nc(SCC(=O)NCc2ccc3c(c2)OCO3)c2c(=O)n(C)c(=O)n(C)c2n1 | . | 49.9 | 102.0 | 12.8* | 5.8 | 0.6
CC(=O)Nc1nn(C)c2nc3cc(C)ccc3cc12 | -4.0 | 85.7 | 99.6 | 84.0 | -5.4 | -1.8
Cc1cc(C)nc(Nc2n[nH]c(COc3cccc4ccccc34)n2)n1 | -2.0 | 74.1 | 52.5 | 38.2* | . | .
CCCn1nc(NC(=O)c2cccs2)c2cc3ccccc3nc21 | 3.0 | 72.4 | 96.0 | 49.7 | . | .
CCCCn1c(CN2CCN(c3ccccc3)CC2)nc2c1c(=O)n(C)c(=O)n2C | -3.0 | 83.6 | 98.6 | 72.0 | 4.8 | 37.9*
COc1ccc(-c2nn3c(-c4ccccc4)nnc3s2)cc1 | -5.0 | 73.2 | 91.2 | 35.2* | 14.4 | 5.8
Cc1cc(C)nc(Nc2n[nH]c(-c3cccc4ccccc34)n2)n1 | -9.0 | 98.1 | 101.1 | 66.8 | . | .
CCCCOc1ccc(S(=O)(=O)n2c(C)nc3ccccc32)cc1 | 5.0 | 88.0 | 93.9 | 102.3 | 94.2* | 13.1
Cc1cc(C(=O)OCC(=O)N2CCN(C(=O)c3ccco3)CC2)c(C)n1-c1ccc(F)cc1 | 2.0 | 93.7 | 98.1 | 95.9 | 6.6 | 4.4
Cc1cccc(N2CCN(C(=O)Cn3sc4nc(C)cc(C)c4c3=O)CC2C)c1 (configuration not stated) | 0.0 | 67.9 | 22.5* | 0.0* | -4.9 | 7.0
Clc1ccccc1CN(Cc1ccccc1)c1ncnc2nc[nH]c12 | -2.0 | 87.3 | 91.2 | 35.6* | 23.0 | .
O=C(CCCNC(=O)/C(=C\c1ccc(F)cc1)NC(=O)c1ccccc1)OCc1ccccc1 | -7.0 | . | . | . | . | .
O=C(NCC1CCCO1)C1CCN(C(=O)c2ccc(Br)cc2)CC1 (configuration not stated) | -4.0 | 98.4 | 96.9 | 76.5 | -8.1 | 7.1
Cn1ncc2c(Nc3ccc(-c4ccccc4)cc3)ncnc21 | -14.0 | . | . | . | 8.1 | 34.9*
Cc1ccc(-c2noc(CCC(=O)NCCCN3CCN(c4ccc(F)cc4)CC3)n2)cc1 | 5.0 | 75.1 | 58.0 | 26.7* | -18.0 | 2.0
CCOC(=O)N1CCC(n2c(SCC(=O)NCc3ccccc3)nc3ccccc3c2=O)CC1 | -1.0 | 96.2 | 90.7 | 57.5 | 13.7 | .
O=C(Nc1nc2ccccc2s1)c1cc2c(s1)-c1ccccc1OC2 | -4.0 | 44.8 | 30.4* | 17.7* | . | .
CC(C)N(Cc1nc(-c2ccccc2)no1)C(=O)c1ccc(Cl)cc1 | -5.0 | 109.5 | 92.2 | 87.8 | 68.2* | -13.4
Cc1ccc(S(=O)(=O)CCC(=O)c2ccc(O)cc2O)cc1 | 50.0* | 86.8 | 86.9 | 1.0* | 13.0 | -10.0
COc1ccccc1CC(=O)Nc1ccc(-c2noc(COc3cccc(C)c3C)n2)cc1 | -4.0 | 79.6 | 105.4 | 38.1* | . | .
Cc1ccc2oc(=O)n(Cc3ccccc3OC(C)C)c2c1 | 4.0 | 88.1 | 95.8 | . | 98.9* | 0.0
SMILES | Ecoli WT expand | HUVEC inhibit | Lung fibro prol | H69AR inhibit | tolC growth inh | Jurkat viability
CCOC(=O)Nc1ccc2c(c1)N(C(=O)C(C)N1CCCC1)c1ccccc1CC2 (configuration not stated) | 5.0 | 82.9 | 94.9 | 90.0 | . | .
CCCCNC(=O)Oc1cccc(N2CCCC2=O)c1 | 4.0 | 89.9 | 97.0 | 72.9 | -4.4 | .
Cn1c(=O)n(CCc2ccccc2)c(=O)c2c1nc1n2CCCN1CCc1ccccc1 | -26.0 | 3.7* | 46.2* | 92.4 | 76.5* | 1.3
CC(C)Oc1cccc(-c2cc(C(=O)N3CCN(c4ncccn4)CC3)c3ccccc3n2)c1 | -8.0 | 64.2 | 93.6 | 15.1* | . | .
CCCn1c(C)cc(=O)c2cc(NC(=O)c3cnccn3)ccc21 | -6.0 | 96.0 | 98.4 | 7.2* | -12.7 | -0.1
COc1ccc(CCNC(=O)c2ccc(CNS(=O)(=O)c3cc(C)ccc3C)cc2)cc1OC | -18.0 | . | . | . | . | .
COC(=O)C1=C(CN2CCc3ccccc32)NC(=O)NC1c1cc(C)ccc1C (configuration not stated) | -1.0 | 85.5 | 89.4 | 33.8* | 45.4 | 6.5
COc1cc(NC(=O)c2ccco2)c(OC)cc1NC(=O)Nc1ccc(Cl)cc1 | -16.0 | 78.0 | 109.3 | 11.2* | -2.2 | -4.2
CS(=O)(=O)N1CCCC(C(=O)NCc2ccc(F)cc2)C1 (configuration not stated) | 4.0 | 101.8 | 104.1 | 88.1 | -11.3 | 2.0
